2 molecules from ChEMBL document CHEMBL5543129, “Peptide Inhibitor Targeting the Extraterminal Domain in BRD4 Potently Suppresses Breast Cancer Both In Vitro and In Vivo” (J Med Chem, 2024) can be followed below.

Series [1] has as its system MDA-MB-231. The experiment in a line: Antitumor activity against human MDA-MB-231 cells xenografted in BALB/c nude mouse assessed as reduction in tumor growth at 25 mg/kg, ip administered every 2 days. In kind it is functional, organism-based. In short, it runs like this:
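Female BALB/c nude mice, 4–6 wk, given 5 × 10^6 cells in PBS subcutaneously; MCF7 mice also had E2 (10^-2 M) brushed on the neck every 2 days. Randomised at ~50 mm3. Peptide in 0.9% saline, 25 mg/kg ip every 2 days. Caliper volume (1/2 × L × W²) every 2 days.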

Series [2] concerns MCF7. The series is described as follows: Downregulation of c-Myc gene expression in human MCF7 cells at 10 uM incubated for 6 hrs by RT-qPCR analysis. In kind it is functional, cell-based. The procedure, abridged:
(§1)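 Cells treated with peptide (10 μM) for 6 h; c-Myc, N-myc and CCND1 mRNA measured by RT-qPCR. Three biological repeats.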
(In qPCR the cycle at which signal appears reflects the starting amount.)

Series [3] deals with MCF7. The series is described as follows: Downregulation of CCND1 gene expression in human MCF7 cells at 10 uM incubated for 6 hrs by RT-qPCR analysis. It counts as functional, cell-based. The procedure, abridged:
as §1

The nature of series [4]: Downregulation of c-Myc protein expression in human MCF7 cells assessed as fold change in remaining c-Myc level at 10 uM incubated for 24 hrs by immunoblotting analysis (reference value: 1). It counts as functional. In short, it runs like this:
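Cells (MCF7 or MDA-MB-231 in DMEM, 10% FBS, 37 °C, 5% CO2) are treated with peptide for 24 h. Lysates are taken in Tris/NaCl/EDTA/1% Triton buffer and run on 10% SDS-PAGE. Immunoblots are normalised to β-actin loading control; three repeats.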
For orientation: A western blot detects proteins with antibodies after separation by electrophoresis.

Series [5] is described as follows: Downregulation of […] protein expression in human MDA-MB-231 cells assessed as fold change in […] at 10 uM incubated for 24 hrs by immunoblotting analysis (reference value: 1). In kind it is functional. In short, it runs like this:
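Cells treated with peptide (10 μM) for 24 h. Lysates in Tris/NaCl/EDTA/1% Triton X-100, run on 10% SDS-PAGE and immunoblotted with ECL detection. β-actin as loading control. Three repeats, quantified against untreated cells.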

For another series, the system named is Mus musculus. The experiment in a line: Downregulation of N-myc mRNA expression in BALB/c mouse tumor xenografted with human MDA-MB-231 cells at 25 mg/kg, ip administered every 2 days by RT-qPCR analysis. In kind it is functional, organism-based. Background: Xenograft models place foreign cells or tissue in a host animal.
The test system of series [6] is MDA-MB-231. The series is described as follows: Inhibition of colony formation in human MDA-MB-231 cells at 10 uM incubated for 2 weeks in presence of 5 uM JQ1 by crystal violet staining based assay. In kind it is functional, cell-based. In short, it runs like this:
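Cells are seeded at 1 × 10^3/well and treated with peptide (10 μM) for 2 weeks, alone or with JQ1 5 μM, iJMJD6 10 μM, ICI 2.5 μM, or tamoxifen 3 μM (tamoxifen-resistant lines). Colonies are stained with crystal violet, dissolved in 10% acetic acid, and read at 590 nm. Three biological repeats.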

Series [7] concerns MCF7. The experiment in a line: Inhibition of cell migration in human MCF7 cells at 10 uM incubated for 24 hrs by inverted microscopic assay. In kind it is functional, cell-based. The procedure, abridged: (§2)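 Cells are seeded at 5 × 10^5/well and scratched at 80–90% confluence. They are kept in serum-free medium with peptide (10 μM); partner agents are JQ1 5 μM, iJMJD6 10 μM, or ICI 2.5 μM. Wound area is imaged by inverted microscope at 0 and 12 or 24 h. Wound closure % = (A0−A1)/A0 × 100. Three biological repeats.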

Series [8] deals with MDA-MB-231. The experiment in a line: Antitumor activity against human MDA-MB-231 cells xenografted in BALB/c nude mouse assessed as reduction in tumor weight at 12.5 mg/kg, ip administered every 2 days in presence of 50 mg/kg JQ1. In kind it is functional, organism-based. In short, it runs like this:
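Female BALB/c nude mice given 5 × 10^6 cells sc (MCF7 mice with E2 10^-2 M every 2 days), randomised at ~50 mm3. Peptide 12.5 mg/kg ip (saline) every 2 days, plus JQ1 50 mg/kg ip (DMSO/10% HPBCD 1:10) every 2 days or iJMJD6 12.5 mg/kg ip (DMSO/PBS 1:20). Caliper volume every 2 days; tumours weighed at the end.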

Series [9] is described as follows: Toxicity in BALB/c mouse xenografted with human MCF7 cells assessed as change in spleen morphology at 12.5 mg/kg, ip administered every 2 days in presence of 50 mg/kg JQ1. The note with it: in vivo, 48 h. It counts as organism-based.
The nature of series [10]: Toxicity in BALB/c mouse xenografted with human MCF7 cells assessed as change in heart weight at 12.5 mg/kg, ip administered every 2 days in presence of 50 mg/kg JQ1. It counts as organism-based. The note with it: in vivo, 48 h.
Series [11] can be described thus: Toxicity in BALB/c mouse xenografted with human MDA-MB-231 cells assessed as change in kidney morphology at 12.5 mg/kg, ip administered every 2 days in presence of 50 mg/kg JQ1. In kind it is organism-based. The note with it: in vivo, 48 h. The procedure, abridged: (§3)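 Female BALB/c nude mice (4–6 weeks) carried sc MDA-MB-231 xenografts (5 × 10^6 cells) and were randomized at about 50 mm3. Peptide (12.5 mg/kg ip in saline) and JQ1 (50 mg/kg ip, DMSO/10% HPBCD 1:10) were given every 2 days, alone or combined. Body weight was recorded, and heart, liver, spleen, lung and kidney morphology and weight were assessed.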

Series [12] in a line: Toxicity in BALB/c mouse xenografted with human MDA-MB-231 cells assessed as change in spleen morphology at 12.5 mg/kg, ip administered every 2 days in presence of 50 mg/kg JQ1. In kind it is organism-based. To be noted: in vivo, 48 h. The procedure, abridged: as §3
Series [13] concerns MCF7. The experiment in a line: Inhibition of cell migration in human MCF7 cells at 10 uM incubated for 24 hrs in presence of JMJD6 inhibitor by inverted microscopic analysis. It counts as functional, cell-based. In short, it runs like this: as §2
A short description of series [14]: Toxicity in BALB/c mouse xenografted with human MCF7 cells assessed as change in spleen at 12.5 mg/kg, ip administered every 2 days in presence of 12.5 mg/kg JMJD6 inhibitor. In kind it is organism-based. To be noted: in vivo, 48 h. In short, it runs like this:
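Female BALB/c nude mice carried MCF7 xenografts (5 × 10^6 cells sc, E2 10–2 M brushed every 2 days) and were randomized at about 50 mm3. Peptide was given at 12.5 mg/kg ip every 2 days, and iJMJD6 (DMSO/PBS 1:20) at 12.5 mg/kg ip every other day, alone or combined. Body and organ weights were recorded.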

In series [15] the test system is MCF7. The experiment in a line: Antiproliferative activity against human MCF7 cells at 10 uM incubated for 1 week in presence of fulvestrant by CellTiter 96 Aqueous One Solution based assay. In kind it is functional, cell-based. To be noted: time 1.0 weeks. In short, it runs like this: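 Cells seeded at 2 × 10^3/well and treated with peptide (10 μM) alone or combined with JQ1 (5 μM), iJMJD6 (10 μM) or ICI (2.5 μM), as the line states. Viability read by MTS reagent, 1 h at 37 °C, A490. Three biological repeats.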

Series [16] can be described thus: Downregulation of BRD4 protein expression in BALB/c mouse tumor xenografted with human MDA-MB-231 cells assessed as fold change in remaining BRD4 level at 25 mg/kg, ip administered every 2 days by immunoblotting analysis. It counts as functional. In short, it runs like this:
(§4)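 Tumours taken from xenograft mice dosed with peptide at 25 mg/kg ip every 2 days. […] Three repeats.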

The nature of series [17]: Downregulation of JMJD6 protein expression in BALB/c mouse tumor xenografted with human MDA-MB-231 cells assessed as fold change in remaining JMJD6 level at 25 mg/kg, ip administered every 2 days by immunoblotting analysis. It counts as functional. In short, it runs like this: as §4

Active and inactive are the calls of the source. The rule behind the calls is not given here. Square brackets hold non-standard residues; d marks the D form. Peptide text beside a SMILES is read from it. Hyp = O=C(O)[C@@H]1C[C@@H](O)CN1; Ahx = NCCCCCC(=O)O

With `CC[C@H](C)[C@H](NC(=O)[C@H](Cc1ccc(O)cc1)NC(=O)[C@@H]1C[C@@H](O)CN1C(=O)[C@H](C)NC(=O)[C@@H](NC(=O)CCCCCNC(=O)[C@H](CCC(=O)O)NC(=O)CNC(=O)[C@H](CS)NC(=O)[C@H](CCCCN)NC(=O)[C@H](Cc1ccccc1)NC(=O)[C@H](CCCCN)NC(=O)[C@H](CCC(N)=O)NC(=O)[C@H](CC(N)=O)NC(=O)[C@H](CCCNC(=N)N)NC(=O)[C@H](CCCNC(=N)N)NC(=O)[C@H](CCCNC(=N)N)NC(=O)[C@H](CCCNC(=N)N)NC(=O)[C@H](CCC(N)=O)NC(=O)[C@H](CCCNC(=N)N)NC(=O)[C@H](CCCNC(=N)N)NC(=O)[C@H](CCCCN)NC(=O)[C@H](CCCCN)NC(=O)[C@H](CCCNC(=N)N)NC(=O)CNC(=O)[C@@H](N)Cc1ccc(O)cc1)[C@@H](C)CC)C(=O)O` (H-YGRKKRRQRRRRNQKFKCGE[Ahx]IA[Hyp]YI-OH), the result in the series with MDA-MB-231 [1], with MCF7 [2], with MCF7 [3], in the series with Mus musculus, in the series with MDA-MB-231 [8] and in the series with MCF7 [15] was Active. Besides, the “fold change (FC)” value in series [4] came out at 0.72; in series [5], 0.68; in [16] it was 0.15; in series [17], 0.48. Further, the inhibition result in the series on MDA-MB-231 [6], with MCF7 [7] and in the series on MCF7 [13] was “Active” in each case. For the same molecule, the Activity entry in series [9], in [10], in [11], in series [12] and in series [14] was “Non-Toxic” throughout.

Consider H-YGRKKRRQRRRRNQKFKCGE-OH, for which the result in the series on MDA-MB-231 [1], with MCF7 [2], in the series on MCF7 [3], in the series on Mus musculus, in the series with MDA-MB-231 [8] and with MCF7 [15] was Active. Moreover, the “fold change (FC)” value in series [4] is recorded as 0.69; in [5], 0.72; in series [16], 0.63; in series [17] it was 0.98. The inhibition result with MDA-MB-231 [6], in the series on MCF7 [7] and in the series with MCF7 [13] was “Active” throughout. The Activity entry in series [9], in [10], in series [11], in [12] and in series [14] was “Non-Toxic” throughout.
